Consider two compounds from ChEMBL document CHEMBL1275590, “Novel arylimidamides for treatment of visceral leishmaniasis” (Antimicrob Agents Chemother, 2010).

Calls of active or inactive are those of the source.

Series [1] in a line: Induction of mutagenicity in Salmonella serovar Typhimurium TA 100 assessed as number of revertant colonies at 10 ug by Ames assay in presence of Aroclor 1254-induced rat liver S9 metabolic activation system. Type of series: toxicity, subcellular, Salmonella enterica subsp. enterica serovar Typhimurium. In short, it runs like this: (§1)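 Ames plate incorporation with S. Typhimurium TA98 and TA100, with or without Aroclor 1254-induced rat liver S9 (10% vol/vol). Compound was dissolved in sterile water and serially diluted to 1–500 μg/plate. Positive controls were 2-nitrofluorene and sodium azide without S9, and 2-aminoanthracene with S9; sterile water and DMSO served as vehicles. Revertant colonies and background lawn were scored. A mutagen was defined as a mean revertant count at least 2-fold over solvent control. Single experiment.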

The nature of series [2]: Induction of mutagenicity in Salmonella serovar Typhimurium TA 100 assessed as number of revertant colonies at 1 ug by Ames assay. Type of series: toxicity, Salmonella enterica subsp. enterica serovar Typhimurium. The following applies: in vivo. In short, it runs like this: as §1
Series [3] can be described thus: Induction of mutagenicity in Salmonella serovar Typhimurium TA 100 assessed as number of revertant colonies at 5 ug by Ames assay. Format: toxicity, Salmonella enterica subsp. enterica serovar Typhimurium. The note with it: in vivo. A digest of the protocol:
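Plate incorporation method with TA100, with and without Aroclor 1254-induced rat liver S9 (10% vol/vol). Compound dissolved in sterile water, serially diluted; plates scored for revertant count and background lawn versus controls. Mutagen if mean revertants at least 2-fold over mean solvent control. Positive controls: 2-nitrofluorene and sodium azide without S9, 2-aminoanthracene with S9; water and DMSO vehicles.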

The test system of series [4] is Mus musculus. Description: Toxicity in BALB/c mouse assessed as hypoactivity at 50 mg/kg/day, ip administered for five days. Format: organism-based. Details: route intraperitoneal. The following applies: in vivo.
Series [5] deals with Leishmania donovani. Description: Antileishmanial activity against Leishmania donovani promastigotes in po dosed BALB/c mouse assessed as inhibition of liver parasitemia. Format: functional, organism-based. A digest of the protocol: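 Murine VL model in L. donovani-infected mice. Compounds were dissolved in water and given i.p. or p.o. once daily for 5 days (4 days for one i.p. regimen). Liver parasitemia was compared with untreated controls by unpaired Student's t test, P ≤ 0.05.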

Series [6] concerns Leishmania donovani. The experiment in a line: Antileishmanial activity against Leishmania donovani WR378 infected in golden Syrian hamster assessed as reduction in liver parasitemia at 30 mg/kg/day, po administered for five days. Type of series: functional. The note with it: 120 h. In short, it runs like this: (§2)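 11-day golden hamster VL model adapted from an 8-day method, using L. donovani WR378 metacyclic promastigotes. Dosing was oral, once daily for 5 days. Animals were euthanized on day 11 post-infection. Liver, spleen and femoral bone marrow (flushed with Schneider's medium) were harvested.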

The test system of series [7] is Leishmania donovani. The experiment in a line: Antileishmanial activity against Leishmania donovani WR378 infected in golden Syrian hamster assessed as reduction in spleen parasitemia at 50 mg/kg/day, po administered for five days. Type of series: functional. The following applies: 120 h. A digest of the protocol:
as §2

A short description of series [8]: Volume of distribution in Swiss Webster mouse at 5 mg/kg, iv by HPLC-MS/MS analysis. Type of series: ADME, organism-based. Details: dose 5 mg/kg, route intravenous. The following applies: in vivo. In short, it runs like this: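 Male Swiss Webster mice (n = 3 per time point) got a single tail-vein bolus over ~10 to 20 s, 5 ml/kg. Compound was dissolved in sterile water at 2× and diluted 1:1 with 2× saline. Terminal blood was taken from 5 min to 72 h, and plasma was quantified by HPLC-MS/MS. Vss came from noncompartmental analysis.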

For series [9], the system named is Mus musculus. Description: Volume of distribution in Swiss Webster mouse at 70 mg/kg, po by HPLC-MS/MS analysis. Format: ADME, organism-based. Also on record: dose 70 mg/kg, route oral. The note with it: in vivo. In short, it runs like this:
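Male Swiss Webster mice (n = 3 per time point) got a single oral gavage dose in sterile water, 5 ml/kg. The 5 mM formulation was a clear solution; the 20 and 40 mM formulations were gelatinous. Terminal blood was collected from 5 min to 72 h postdose, and plasma was analysed by HPLC-MS/MS. Volume of distribution came from noncompartmental analysis.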

Series [10] relates to Mus musculus. The experiment in a line: Toxicity in BALB/c mouse assessed as occurrence of tremor at 50 mg/kg, iv. Format: organism-based. Details: dose 50 mg/kg, route intravenous. The following applies: in vivo. In short, it runs like this: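 Single-dose escalation: female BALB/c mice (n = 1 per dose level) given one i.v. dose in sterile water (10 ml/kg), 5–50 mg/kg, observed for 2 days.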

Series [11] deals with Mus musculus. The experiment in a line: Renal toxicity in BALB/c mouse assessed as blood urea nitrogen level in serum at 30 mg/kg/day, iv administered for five days (Rvb= 20 mg/dl). Format: organism-based. Details: route intravenous. The note with it: in vivo. In short, it runs like this:
(§3)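 Female BALB/c mice (n = 5 per dose), dosed once daily for 5 consecutive days p.o. (20 ml/kg) or i.v. (10 ml/kg) with compound in sterile water, prepared fresh daily under yellow light. Vehicle controls n = 5 per route. Clinical observations, body weights, serum chemistry and hematology on day 6 before necropsy; histopathology of formalin-fixed tissues. Chemistry analysed by one-way ANOVA with Dunnett's posttest.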

Series [12] has as its system Mus musculus. The experiment in a line: Hepatotoxicity in BALB/c mouse assessed as alkaline phosphatase level in serum at 30 mg/kg/day, iv administered for five days (Rvb= 134 U/L). The note with it: in vivo. Type of series: toxicity, organism-based. Details: route intravenous.
Series [13] can be described thus: Drug level in Swiss Webster mouse spleen at 70 mg/kg, po after 2 hrs by HPLC/UV analysis. The note with it: read-out: Drug uptake.
Series [14] in a line: Drug level in Swiss Webster mouse kidney at 70 mg/kg, po after 2 hrs by HPLC/UV analysis. The note with it: read-out: Drug uptake.
The test system of series [15] is Mus musculus. The experiment in a line: Toxicity in BALB/c mouse assessed as gastric inflammation at 150 mg/kg/day, po. Format: organism-based, Stomach. Details: route oral. The note with it: in vivo.
The test system of series [16] is Mus musculus. The experiment in a line: Toxicity in BALB/c mouse assessed as tendency to startle at 50 mg/kg/day, ip administered for five days. Type of series: organism-based. Also on record: route intraperitoneal. The following applies: in vivo. A digest of the protocol: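 Acute overt toxicity was checked in uninfected female BALB/c mice before the efficacy work. Compounds were given intraperitoneally once daily for 5 days, and mice were watched for clinical signs such as ruffled fur, hypoactivity, tremors, ataxia and startle, and for survival.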

Series [17] concerns Mus musculus. The experiment in a line: Toxicity in BALB/c mouse assessed as hypoactivity at 100 mg/kg/day, ip after second dose. Type of series: organism-based. Also on record: route intraperitoneal. The following applies: in vivo.
Series [18] is described as follows: AUC (0 to infinity) in Swiss Webster mouse at 4.9 mg/kg, iv by HPLC-MS/MS analysis. Type of series: ADME, organism-based. Also on record: time infinity, dose 4.9 mg/kg, route intravenous. The following applies: plasma. In short, it runs like this: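 Male Swiss Webster mice, n = 3 per time point. For i.v., the compound was dissolved in sterile water, diluted 1:1 with 2× saline, and given as a tail-vein bolus over ~10–20 s. For p.o., it was given by gavage in sterile water. Dose volume was 5 ml/kg. Terminal plasma was taken from 5 min to 72 h and measured by HPLC-MS/MS (calibration 2.5–10,000 nM). Parameters came from noncompartmental analysis.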

Series [19] relates to Mus musculus. The experiment in a line: Toxicity in BALB/c mouse assessed as occurrence of ruffled fur at 150 mg/kg/day, po administered for five days measured on day 4. Format: organism-based. The following applies: in vivo. Also on record: route oral. A digest of the protocol: as §3
The subject of series [20] is Mus musculus. Description: Toxicity in BALB/c mouse assessed as hyperactivity at 150 mg/kg/day, po administered for five days measured on day 5. Details: route oral. The note with it: in vivo. Format: organism-based. A digest of the protocol: as §3
Series [21] deals with Mus musculus. The experiment in a line: Hepatotoxicity in BALB/c mouse assessed as ALT level in serum at 10 mg/kg/day, iv administered for five days (Rvb= 34 U/L). The following applies: in vivo. Format: toxicity, organism-based. Details: route intravenous.
In series [22] the test system is Mus musculus. The experiment in a line: Hepatotoxicity in BALB/c mouse assessed as ALT level in serum at 150 mg/kg/day, po administered for five days (Rvb= 36 U/L). Format: toxicity, organism-based. The following applies: in vivo. Details: route oral.

For the compound `CC(C)Oc1cc(NC(=N)c2ccccn2)ccc1-c1ccc(-c2ccc(NC(=N)c3ccccn3)cc2OC(C)C)o1`, the Activity is 148 in [1]; 152 in [2]; 145 in series [3]; “Toxic” in series [4]; “Toxic” in series [10]; 24 mg/dL in [11]. Besides, the Activity in series [12] was 118 U/L. In [5], the outcome was Active. Further, the inhibition in vivo at 30 mg/kg/day in series [6] was 75%. For the same compound, in series [7], the inhibition in vivo at 50 mg/kg/day turned out to be 74%. For the same compound, the Vd is 15 L/kg in series [8] and 54 L/kg in series [9]. Also, the concentration at 2 h in series [13] stood at 43.1 µM; in series [14] it was 30.3 µM.
Regarding `CCOc1cc(NC(=N)c2ccccn2)ccc1-c1ccc(-c2ccc(NC(=N)c3ccccn3)cc2OCC)o1`, the Activity entry is “Toxic” in series [15]; “Toxic” in series [16]; “Toxic” in series [17]; “Toxic” in series [19]; “Toxic” in [20]; 40 U/L in series [21]. The Activity in series [22] was determined as 220 U/L. The same compound gave an AUC(0-inf) in [18] of 4.5 µM·h.
